Common to all, as to format: functional, cell-based
For assay [1], the system named is HL-60. Kind of assay: Induction of myeloid differentiation in human HL-60 cells at 50 nM in combination with 20 nM chaetocin measured after 12 hrs by Liu's staining method. Summed up:
(§1)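 Cells received single epigenetic inhibitors or combinations and were collected by cytospin. After Liu's staining (reagent A 1 min, reagent B 2.5 min), differentiated cells were counted under a light microscope. Mean ± s.e. of three independent experiments.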

Assay [2] has as its system U-937. Kind of assay: Cytotoxicity against human U-937 cells at 20 nM assessed as decrease in cell viability in combination with 50 nM JQ-1 measured after 24 hrs by MTT assay.
Assay [3] relates to KG-1a. Kind of assay: Cytotoxicity against human KG-1a cells at 20 nM assessed as decrease in cell viability in combination with 50 nM JQ-1 measured after 24 hrs by MTT assay. On the technique in general: Tetrazolium dyes change colour on reduction, which living cells bring about.
Assay [4] has as its system HL-60. Kind of assay: Cytotoxicity against human HL-60 cells at 20 nM assessed as decrease in cell viability in combination with 50 nM JQ-1 measured after 24 hrs by MTT assay.
The subject of assay [5] is KG-1a. Kind of assay: Induction of myeloid differentiation in human KG-1a cells at 50 nM in combination with 20 nM chaetocin measured after 12 hrs by Liu's staining method. An outline of the steps:
as §1

Assay [6] concerns U-937. Kind of assay: Induction of myeloid differentiation in human U-937 cells at 50 nM in combination with 20 nM chaetocin measured after 12 hrs by Liu's staining method. An outline of the steps:
as §1

Active and inactive are the calls of the source. The calls are words filed in the database; no cut-off is given here.

On to `CN1C(=O)[C@@]23C[C@]4([C@]56C[C@@]78SS[C@@](CO)(C(=O)N7[C@H]5Nc5ccccc56)N(C)C8=O)c5ccccc5N[C@@H]4N2C(=O)[C@]1(CO)SS3.Cc1sc2c(c1C)C(c1ccc(Cl)cc1)=N[C@@H](CC(=O)OC(C)(C)C)c1nnc(C)n1-2`, for which the outcome with HL-60 [1], in the assay on U-937 [2], with KG-1a [5] and in the assay on U-937 [6] was inactive. Moreover, the result in the assay with KG-1a [3] and in the assay on HL-60 [4] was Active.

The values are drawn from ChEMBL document CHEMBL5674867, “The SUV39H1 inhibitor chaetocin induces differentiation and shows synergistic cytotoxicity with other epigenetic drugs in acute myeloid leukemia cells” (Blood Cancer J, 2015).
